Screens: PubChem BioAssay, Sanford-Burnham Center for Chemical Genomics
This is a sample that favours compounds with a hit; in the whole collection about 1.7% have one here.
STEP inh = blocks human striatal-enriched tyrosine phosphatase; P54829; recombinant STEP, OMFP fluorogenic substrate, fluorescence; inhibition, % at 20 µM; 360,000 tested, 0.25% active; AID 588621;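 active = inhibition at 20 µM, scaled per plate between control wells, above about 37%, limit read from the data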
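System: STEP phosphatase, cell-free reaction; Buffer or medium: Bis-Tris pH 6.0 buffer with DTT, detergent; Incubation: 20 min at room temperature, dark; Measured by: fluorescence, 480/540 nm.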
Scp1 inh = blocks human Scp-1 phosphatase activity; 340,000 tested, 0.88% active; Q9GZU7; inhibition, % at 20 µM; Recombinant Scp1, phosphopeptide, malachite green phosphate absorbance; AID 493091;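 active = inhibition above about 50% at 20 µM, limit read from the data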
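Material – SCP-1 phosphatase catalytic domain, residues 76-261 · Buffer or medium – Acidic Tris acetate buffer with magnesium and detergent · Also added – Phospho 17-mer peptide substrate · Compound – single 20 µM dose, 1% DMSO · Times – 45 min room-temperature reaction, 5 min colour, 30 min stabiliser · Technique – Phosphate-binding colour reagent, absorbance read at 630 nm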
DNMT1 block = blocks human DNA methyltransferase DNMT1. DNMT1 molecular beacon, Hinp1I cleavage, fluorescence. inhibition (reported as % activation of signal), % at 10 µM. 360,000 tested, 0.83% active. P26358; in the data active = inhibition above about 50%
Target sequence (P26358 504-1616 limits assumed): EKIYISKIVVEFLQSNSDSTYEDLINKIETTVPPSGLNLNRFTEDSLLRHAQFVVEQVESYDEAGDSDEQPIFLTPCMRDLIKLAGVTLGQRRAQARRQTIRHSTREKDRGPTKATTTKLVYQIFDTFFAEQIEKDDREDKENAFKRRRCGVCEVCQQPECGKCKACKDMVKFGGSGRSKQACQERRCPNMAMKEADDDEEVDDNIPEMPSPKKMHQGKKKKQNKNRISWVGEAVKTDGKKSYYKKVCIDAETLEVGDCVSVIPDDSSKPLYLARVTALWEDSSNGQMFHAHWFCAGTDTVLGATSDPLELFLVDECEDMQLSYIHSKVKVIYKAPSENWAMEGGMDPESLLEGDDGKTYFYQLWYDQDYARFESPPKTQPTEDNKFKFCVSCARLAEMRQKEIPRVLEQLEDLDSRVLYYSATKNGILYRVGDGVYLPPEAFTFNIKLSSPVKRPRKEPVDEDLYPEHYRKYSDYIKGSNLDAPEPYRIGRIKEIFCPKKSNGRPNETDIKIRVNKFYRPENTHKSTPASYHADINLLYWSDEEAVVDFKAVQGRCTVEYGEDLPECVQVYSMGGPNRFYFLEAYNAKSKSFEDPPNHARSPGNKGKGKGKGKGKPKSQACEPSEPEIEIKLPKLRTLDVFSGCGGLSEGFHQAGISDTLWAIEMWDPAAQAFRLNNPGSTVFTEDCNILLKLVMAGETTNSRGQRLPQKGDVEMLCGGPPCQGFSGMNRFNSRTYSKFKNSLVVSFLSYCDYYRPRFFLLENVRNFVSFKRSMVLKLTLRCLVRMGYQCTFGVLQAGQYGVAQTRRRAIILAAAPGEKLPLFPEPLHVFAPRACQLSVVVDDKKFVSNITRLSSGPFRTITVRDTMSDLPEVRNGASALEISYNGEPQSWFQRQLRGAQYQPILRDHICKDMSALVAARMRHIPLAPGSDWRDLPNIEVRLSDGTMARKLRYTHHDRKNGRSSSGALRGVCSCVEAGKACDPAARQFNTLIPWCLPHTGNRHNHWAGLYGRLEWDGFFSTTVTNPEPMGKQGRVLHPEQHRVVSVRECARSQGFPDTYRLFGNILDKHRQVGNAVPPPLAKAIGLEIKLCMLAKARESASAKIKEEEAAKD
LMPTP block = LMPTP (human) inhibition; P24666; recombinant LMPTP-A, OMFP fluorogenic substrate, fluorescence intensity; inhibition, % at 20 µM; 360,000 tested, 0.22% active; AID 651560;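 active = compounds that cut the enzyme signal by at least half of the control window in the single-dose screen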
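test system = LMPTP-A | amount = 0.625 nM LMPTP-A final | reagent = fluorogenic phosphatase substrate OMFP at 400 µM final | incubation = 50 min at room temperature | benchmarks = no-enzyme low control, uninhibited high control | medium = Bis-Tris pH 6.0, DTT, detergent | signal = fluorescence intensity of OMFP turnover product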
SUMO1-SIM PPI = SUMO1-SIM interaction modulation. inhibition, % at 20 µM. SUMO1 binding to a labelled peptide, TR-FRET, 1 h. P63165. AID 602429. 360,000 tested, 0.33% active; in the data active = inhibition above about 37%
DNMT1 inh conf = DNMT1 inhibition confirmation, single concentration. AID 602385. 2,300 tested, 8% active. shares compounds with DNMT1 block. DNMT1 molecular beacon HinP1I cleavage, fluorescence. inhibition, % at 10 µM;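 active = average inhibition of at least 30% in the single-concentration confirmation test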
Beacon interf = counter-screen for DNMT1 inhibitors: spectral interference; shares compounds with DNMT1 block; DNMT1 molecular beacon spectral interference counterscreen, fluorescence 485/520; activation (fluorescence interference), % at 10 µM; 2,300 tested, 1% active;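 active = activation of at least 30% at 10 µM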;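 note: DNMT1 catalytic domain with a HinP1I cleavage step and a FAM/dabcyl DNA beacon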
Numbers stand for hits.

`Cn1c(=O)c(Nc2ccc(O)cc2)c2c3c(cccc31)C(=O)c1ccccc1-2` gave STEP inh inactive, Scp1 inh inactive, DNMT1 block 61.5, LMPTP block inactive, SUMO1-SIM PPI inactive, DNMT1 inh conf inactive and Beacon interf inactive.
Cc1cc(/C=C2\SC(=S)NC2=O)c(C)n1C1CC1 was read as STEP inh inactive, Scp1 inh inactive, DNMT1 block 66, LMPTP block inactive, SUMO1-SIM PPI inactive, DNMT1 inh conf inactive and Beacon interf inactive.
C[C@H]1c2cccc(O)c2C(O)=C2C(=O)C3(O)C(O)=C(C(N)=O)C(=O)[C@@H](N(C)C)[C@@H]3[C@@H](O)[C@@H]21 (stereo partly specified) was read as STEP inh inactive, Scp1 inh inactive, DNMT1 block inactive, LMPTP block inactive and SUMO1-SIM PPI inactive.
For O=C(Cc1ccc(F)cc1)N/N=C/c1ccccn1 the results were STEP inh inactive, Scp1 inh inactive, DNMT1 block 66, LMPTP block inactive, SUMO1-SIM PPI inactive, DNMT1 inh conf inactive and Beacon interf inactive.
COc1ccc(C(=O)Nc2ccc(S(=O)(=O)N3CCCC3)cc2)cc1[N+](=O)[O-] was read as STEP inh inactive, Scp1 inh inactive, DNMT1 block inactive, LMPTP block inactive and SUMO1-SIM PPI inactive.
CC1=NN(c2ccc(C)c(C)c2)C(=O)/C1=C\C=C\c1ccc([N+](=O)[O-])o1 was read as STEP inh inactive, Scp1 inh 65, DNMT1 block 91, LMPTP block inactive, SUMO1-SIM PPI inactive, DNMT1 inh conf inactive and Beacon interf inactive.
Screening Cc1ccc(OCCn2ncc3ccccc3c2=O)c(C)c1 returned STEP inh inactive, Scp1 inh inactive, DNMT1 block 51, LMPTP block inactive, SUMO1-SIM PPI inactive, DNMT1 inh conf inactive and Beacon interf inactive.
For Cc1ccc(C(=O)Nc2cccc(C(F)(F)F)c2)cc1NC(=O)c1[nH]cnc1C(N)=O the results were STEP inh inactive, Scp1 inh inactive, DNMT1 block 55.7, LMPTP block inactive, SUMO1-SIM PPI inactive, DNMT1 inh conf inactive and Beacon interf inactive.
COc1cccc(C2c3cc4c(cc3OC(C)(N3CCCC3)C2C)OCO4)c1O (stereo unspecified) was read as STEP inh inactive, Scp1 inh inactive, DNMT1 block inactive, LMPTP block inactive and SUMO1-SIM PPI inactive.
Cc1ccc(NC(=O)CSCc2ccco2)cc1 was read as STEP inh inactive, Scp1 inh inactive, DNMT1 block inactive, LMPTP block inactive and SUMO1-SIM PPI inactive.
For CC(C)N(C)c1ncnc2c1ncn2[C@H]1CN(Cc2ccc(-c3ccccc3)cc2)C[C@@H](CO)O1 the results were STEP inh inactive, DNMT1 block inactive, LMPTP block inactive and SUMO1-SIM PPI inactive.
`CCOC(=O)C1=C(COC(=O)/C=C/c2cccc(OC)c2OC)NC(=O)NC1C` (stereo unspecified) gave STEP inh inactive, Scp1 inh inactive, DNMT1 block inactive, LMPTP block inactive and SUMO1-SIM PPI inactive.
O=C(NCCCN1CCCC1)c1[nH]c(C(F)(F)F)nc1-c1ccccc1 was read as STEP inh inactive, DNMT1 block inactive, LMPTP block inactive and SUMO1-SIM PPI inactive.
For Cn1c(SCC(=O)c2cc(Cl)c(Cl)s2)nnc1-c1ccco1 the results were STEP inh inactive, Scp1 inh inactive, DNMT1 block 52, LMPTP block inactive, SUMO1-SIM PPI inactive, DNMT1 inh conf inactive and Beacon interf inactive.
`COC(=O)c1[nH]c(C)c(/C(O)=C2\C(=O)C(=O)N(CCN3CCOCC3)C2c2ccc(C)o2)c1C` (stereo unspecified) gave STEP inh inactive, Scp1 inh inactive, DNMT1 block inactive, LMPTP block inactive and SUMO1-SIM PPI inactive.
For Cc1cccc(-n2ccnc2SCC(=O)N2CCCc3ccccc32)c1C the results were STEP inh inactive, Scp1 inh inactive, DNMT1 block inactive, LMPTP block inactive and SUMO1-SIM PPI inactive.
O=C(NCCCN1CCCC1)c1ccc2c(c1)N(Cc1cccc(Cl)c1)C(=O)c1ccccc1S2(=O)=O was read as STEP inh inactive, DNMT1 block inactive, LMPTP block inactive and SUMO1-SIM PPI inactive.
For O=C(COC(=O)Cn1cnc2ccccc21)Nc1ccc(OC(F)F)cc1 the results were STEP inh inactive, Scp1 inh inactive, DNMT1 block inactive, LMPTP block inactive and SUMO1-SIM PPI inactive.
Screening C=CCn1c(COc2ccc(Cl)cc2)nnc1SCC(=O)c1c(N)n(C)c(=O)n(C)c1=O returned STEP inh inactive, Scp1 inh inactive, DNMT1 block 73.0, LMPTP block inactive, SUMO1-SIM PPI inactive, DNMT1 inh conf inactive and Beacon interf inactive.
For O=C(c1ccccc1F)N1CCCC(N2CCN(Cc3ccc4c(c3)OCO4)CC2)C1 (stereo unspecified) the results were STEP inh inactive, DNMT1 block inactive, LMPTP block inactive and SUMO1-SIM PPI inactive.
`NNC(=O)c1nc[nH]c1C(=O)Nc1ccccc1` gave STEP inh inactive, Scp1 inh inactive, DNMT1 block 66, LMPTP block inactive, SUMO1-SIM PPI inactive, DNMT1 inh conf inactive and Beacon interf inactive.
`Cc1cc(/C=C2/C(=O)N(C)C(=S)N2C)c(C)n1C1CC1` gave STEP inh inactive, Scp1 inh inactive, DNMT1 block inactive, LMPTP block inactive and SUMO1-SIM PPI inactive.
`O=C(O)c1cc(O)c2c(c1)C(=O)c1cccc(O)c1C2=O` gave STEP inh inactive, Scp1 inh 65, DNMT1 block 69, LMPTP block inactive, SUMO1-SIM PPI inactive, DNMT1 inh conf inactive and Beacon interf inactive.
Screening COCCN(C(=O)c1cc2c(s1)CCC2)c1c(N)n(CC(C)C)c(=O)[nH]c1=O returned STEP inh inactive, Scp1 inh inactive, DNMT1 block 61, LMPTP block inactive, SUMO1-SIM PPI inactive, DNMT1 inh conf inactive and Beacon interf inactive.
`COc1ccc(NC(=O)COc2ccccc2C(=O)NCC(c2ccccc2)N(C)C)cc1Cl` (stereo unspecified) gave STEP inh inactive, Scp1 inh inactive, DNMT1 block inactive, LMPTP block inactive and SUMO1-SIM PPI inactive.
For Fc1ccccc1CN1CCC(Cc2ccccc2)CC1 the results were STEP inh inactive, Scp1 inh inactive, DNMT1 block 70, LMPTP block inactive, SUMO1-SIM PPI inactive, DNMT1 inh conf inactive and Beacon interf inactive.
For CS(=O)(=O)C1=NN2C(=N)/C(=C\c3ccc(OC(=O)c4ccco4)cc3)C(=O)N=C2S1 the results were STEP inh inactive, Scp1 inh inactive, DNMT1 block inactive, LMPTP block inactive and SUMO1-SIM PPI inactive.
